Results gathered from unrelated publications.
Lines come from different studies, so protocols differ.
Target: Serine/threonine-protein kinase ULK3 (ULK3, Homo sapiens, UniProt Q6PHR2)
Sequence (Q6PHR2 1-472, as in one of the studies): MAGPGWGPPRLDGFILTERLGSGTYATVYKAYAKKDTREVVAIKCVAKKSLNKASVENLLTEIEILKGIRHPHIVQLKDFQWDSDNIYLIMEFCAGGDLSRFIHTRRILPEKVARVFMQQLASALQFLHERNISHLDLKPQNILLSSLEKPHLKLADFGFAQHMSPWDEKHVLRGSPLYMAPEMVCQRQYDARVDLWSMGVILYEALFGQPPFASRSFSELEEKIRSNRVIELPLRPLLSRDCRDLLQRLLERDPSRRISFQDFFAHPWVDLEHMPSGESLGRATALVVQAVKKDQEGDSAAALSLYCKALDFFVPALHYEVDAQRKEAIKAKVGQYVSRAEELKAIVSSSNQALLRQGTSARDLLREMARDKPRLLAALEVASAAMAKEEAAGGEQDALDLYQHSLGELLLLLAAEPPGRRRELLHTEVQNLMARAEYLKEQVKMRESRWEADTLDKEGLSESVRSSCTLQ

| Compound | assay | setting | remaining binding [%] |
| --- | --- | --- | --- |
| c1cncc(-c2cccc(Nc3nccc(NC4CCCCC4)n3)c2)c1 | binding, competition with immobilised ligand | 10 µM | 44 |
| N[C@H]1CCN(c2nccc(-c3cnn4ncccc34)n2)C1 | binding | 1 µM | 86 |
| Nc1ncc2c(n1)-c1c([nH]c3ccc(C#CC4CC4)cc13)CCCC2 | binding, competition with immobilised ligand | 1 µM | 86 |
| FC(F)(F)Oc1cccc(-c2cnc3ccc(-c4ccncc4)nn23)c1 | binding, competition with immobilised ligand | 5 µM | 45 |
| CN(CCCC(F)(F)F)c1nccc(-c2cnn3ncccc23)n1 | binding | 1 µM | 94 |
| Cn1cc(Cl)c2c(Oc3c(F)cc(Nc4cc(Cl)nc(N)n4)cc3F)ccnc21 | cell-free assay, competition with immobilised ligand | 0.1 µM | 85 |
| Cc1cnc(Nc2ccc(C(=O)N3CCC(N4CCCC4)CC3)cc2)nc1-c1cc2ccccc2s1 | binding, competition with immobilised ligand | 1 µM | 0.3 |
| CNC(=O)Nc1ccc2c(c1)[C@@]1(CC2)OC(=O)N(CC(=O)N(Cc2ccc(F)cc2)[C@@H](C)C(F)(F)F)C1=O | cell-free assay, competition with immobilised ligand | 1 µM | 55 |
| CN(C)c1ncc(F)c(-c2cnn3ncccc23)n1 | binding | 1 µM | 72 |
| CC(=O)Nc1c(C(C)=O)c(=O)n(C)c2nc(-c3ccc(Cl)cc3Cl)c(-c3ccc(Cl)cc3)cc12 | cell-free assay, competition with immobilised ligand | 1 µM | 75 |
| O=C(c1ccc(Nc2ncc(Cl)c(-c3cc4ccccc4s3)n2)cc1)N1CCC(N2CCCC2)CC1 | binding, competition with immobilised ligand | 1 µM | 0.2 |
| O=C(Nc1c[nH]nc1C(=O)NC1CCNCC1)c1cc(F)cc(F)c1 | binding, competition with immobilised ligand | 1 µM | 100 |
| CC1CCCN1c1nccc(-c2cnn3ncccc23)n1 (centres unmarked) | binding | 1 µM | 100 |
| COc1cnc(Nc2cccc(S(N)(=O)=O)c2)nc1N1CCN(c2ccccc2)CC1 | binding, competition with immobilised ligand | 1 µM | 79 |
| Cn1nc(C(=O)NCc2ccc(C(=O)O)cc2)cc1-c1ccc2[nH]ccc2c1 | cell-free assay, competition with immobilised ligand | 0.1 µM | 99 |
| CN(C)c1nccc(-c2cnc3ncccn23)n1 | binding | 1 µM | 75 |
| CS(=O)(=O)N1CCCC(NC(=O)[C@H](CCC2CCCCC2)NC(=O)c2ccc(CNC(=O)c3cnc4ccccn34)cc2)C1 (some centres unmarked) | cell-free assay, competition with immobilised ligand | 0.1 µM | 100 |
| Cc1cc(-c2cc(C(F)(F)F)ccc2O[C@H]2C[C@@]2(CNS(=O)(=O)c2ccc([N+](=O)[O-])cc2)c2ccc(F)cc2F)[nH]n1 | cell-free assay, competition with immobilised ligand | 0.3 µM | 9.8 |
| O=C(O)[C@H]1[C@H](Cn2nnc3ccccc3c2=O)CC[C@@H]1C(=O)c1ccc(OCCC2CCOCC2)cc1 | cell-free assay, competition with immobilised ligand | 1 µM | 85 |
| O=C(c1ccc(Nc2nccc(-c3cc4ccccc4s3)n2)cc1)N1CCC(N2CCCC2)CC1 | binding, competition with immobilised ligand | 1 µM | 0.4 |
